Screening data (PubChem)
Diaph act CS: counter-screen for diaphorase-based assays: diaphorase activators and chemical reducers; AID 1229; Diaphorase/resazurin coupled assay, resorufin fluorescence, 16 min; active compounds read high; 1 = vehicle wells, 0 = NADH-free wells; 190,000 tested, 0.005% active; activation factor at 20 µM;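 active = diaphorase activity raised at least twofold by the compound at 20 µM; inactive = activation factor below 2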
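Material: purified diaphorase enzyme from Clostridium kluyveri / Medium: HEPES pH 7.4 buffer with MgCl2 and Tween 20 / Schedule: enzyme reaction of 16 min at room temperature / Measured by: resorufin fluorescence, excitation 544 nm, emission 590 nm / Evaluation: rise in resorufin formation, marking diaphorase activation or chemical reduction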
KCC2 mod: modulators of human KCC2 chloride dependent transport; KCC2 cells, thallium flux FluoZin-2 fluorescence; B-score of Tl+ flux slope (higher = more flux/activation; lower = inhibition) at 10 µM; 190,000 tested, 2.2% active; AID 1456;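 active = thallium flux slope and its plate-corrected score both differing from the plate sample mean at a set confidence after two filtering rounds, in either direction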;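 also: slope of fluorescence scaled to starting intensity during 10 to 20 s after thallium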
Diaphorase inh: inhibits diaphorase or chemically oxidizes, flagging diaphorase assay artifacts. AID 1217. 190,000 tested, 0.69% active. inhibition, % at 20 µM. diaphorase resazurin-to-resorufin fluorescence, NADH, 16 min; bacterial (C. kluyveri) enzyme, not human;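 active = primary screen inhibition at 20 µM above a set limit, cut at about 50% in these data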;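 also: plate controls were DMSO with full reaction for no effect and wells lacking NADH for full effect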
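Assay system – diaphorase enzyme from Clostridium kluyveri · Amount – diaphorase 0.14 U/mL (working solution) · Times – reaction incubation of 16 min at room temperature · Controls – No-NADH positive control and DMSO neutral control · Signal – resorufin fluorescence 544/590 nm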
WT yeast gro inh: growth inhibition of WT yeast, mitochondrial fusion screen. mitochondrial fusion phenotypic screen, WT strain. inhibition, % at 10 µM. 190,000 tested, 2.1% active. AID 1362; in the data active = inhibition above about 58%; tested in S. cerevisiae
Lmaj promast: Leishmania major promastigote growth inhibition; Leishmania major promastigotes, resazurin fluorescence viability; AID 1063; inhibition, % at 10 µM; 200,000 tested, 9% active; in the data active = inhibition above about 50%;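 also: promastigotes grown with compound for 44 hours at 28 °C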
ROMK mod: human ROMK K+ channel modulation, primary screen. B-score at 10 µM. 130,000 tested, 2% active. Tet-inducible ROMK, thallium flux fluorescence; actives lie on both sides. P48048. AID 1918;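 active = signal ratio slope over the read window, or its plate-corrected B-score, at least 3 SD from the plate mean, either direction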;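 also: B-score of the F/F0 ratio slope over 7 to 12 s after thallium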
Target sequence (P48048 whole entry, looked up): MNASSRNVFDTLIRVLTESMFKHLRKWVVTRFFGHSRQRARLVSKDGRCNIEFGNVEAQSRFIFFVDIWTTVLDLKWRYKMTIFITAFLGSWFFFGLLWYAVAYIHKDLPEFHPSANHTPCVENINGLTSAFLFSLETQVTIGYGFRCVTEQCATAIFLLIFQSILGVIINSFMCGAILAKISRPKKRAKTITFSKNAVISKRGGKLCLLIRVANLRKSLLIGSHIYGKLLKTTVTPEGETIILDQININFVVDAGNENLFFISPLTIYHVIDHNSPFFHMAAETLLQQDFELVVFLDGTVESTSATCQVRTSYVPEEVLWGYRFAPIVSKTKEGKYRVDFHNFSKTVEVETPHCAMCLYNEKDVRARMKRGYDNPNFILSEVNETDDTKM
Active calls of the source: *; i = inactive; / = no result given. Shown are actives, neighbours in structure and some others; about 12% of the full set was active somewhere.

SMILES | Diaph act CS | KCC2 mod | Diaphorase inh | WT yeast gro inh | Lmaj promast | ROMK mod
COc1ccc(N2CCN(C(CNS(=O)(=O)c3cc(F)ccc3F)c3cccnc3)CC2)cc1 (configuration not stated) | 0.9 | / | 10 | -3 | 99* | 0.4
Cc1cc2nc3n(c2cc1C)CC1CC(C(=O)NCc2cccc(C(F)(F)F)c2)N(C)C31 (configuration not stated) | / | 0.25 | / | / | / | /
CCOC(=O)C(C)(C)N(Cc1cccc(C)c1)S(=O)(=O)c1ccc(Cl)c([N+](=O)[O-])c1 | 0.9 | 0.45 | 10 | 17 | 86* | /
CC(C)(C)c1ccc(OCCNC(=S)NC(=O)c2cccnc2)cc1 | 0.7 | 1.3 | 29 | 50 | 53* | 0.04
Cc1cccc(NC(=O)c2ccc(NC(C)c3ccccc3)c([N+](=O)[O-])c2)n1 (configuration not stated) | 1.1 | 1.8 | -12 | -2 | 12 | 1.4
CS(=O)(=O)N1N=C(c2cccs2)CC1c1ccccc1O (configuration not stated) | 0.8 | 0.42 | 18 | -9 | -4 | -0.63
COc1ccc(C(=O)Nc2ccc3c(c2)C(=O)c2ccccc2C3=O)cc1OC | 0.8 | -0.21 | 20 | -10 | -7 | /
Cc1nn2c(=O)c3c4c(sc3nc2n1-c1ccccc1)COC(C)(C)C4 | / | -0.43 | / | / | / | /
Cc1cc2nc(CSc3ccc(Cl)cc3)cc(=O)n2[nH]1 | 0.8 | -0.73 | 21 | 0 | 1 | 0.067
COc1ccc(-c2nc3ccccn3c2CN2CCN(c3ccccc3F)CC2)cc1 | 0.9 | 0.23 | 14 | 82* | 85* | 0.35
CCC1CCCCN1CCCn1c(=S)[nH]c2ccccc2c1=O (configuration not stated) | 0.7 | 9.2* | 25 | 5 | 97* | -0.12
NCCc1nnc(SCc2c(Cl)cccc2Cl)o1 | / | -0.16 | / | / | / | /
CCN1C(=O)N[C@@H](c2cccs2)C(C(C)=O)=C1C | / | -0.0084 | / | / | / | /
O=C(Nc1ccc([N+](=O)[O-])cc1)c1nc[nH]c1C(=O)NC1CCCCC1 | 0.8 | 0.83 | 19 | 0 | 64* | /
Cc1c(NC(=O)CSc2nc3ccccc3n2C)c(=O)n(-c2ccccc2)n1C | 0.8 | / | 15 | -28 | -3 | 0.52
CN(/N=C/c1ccncc1)C1=NS(=O)(=O)c2ccccc21 | 0.9 | -0.92 | 11 | 13 | 6 | 0.35
Cc1cccn2c(/C=N/OCc3cccc(F)c3)c(-c3ccc(Cl)cc3)nc12 | 1 | 0.34 | 2 | 36 | 56* | /
COc1ccc(NC(=O)CSc2nc3ccccc3c(=O)n2CCC(=O)N2CCCCC2)cc1 | 0.8 | -0.6 | 16 | -6 | 70* | /
COc1ccc(NC(=O)CCN2CCN(S(=O)(=O)c3ccc(OC)cc3)CC2)cc1 | 0.9 | 0.44 | 6 | -2 | -2 | 0.88
O=C(CNC1CCCCCC1)Nc1ccc(S(=O)(=O)NC2CC2)cc1 | 0.9 | 0.16 | 11 | 2 | 30 | /
COc1ccc(Cc2nnc(SCC(=O)N3CCc4ccccc4C3)o2)cc1 | 0.7 | -1.1 | 29 | 11 | -2 | /
CCOc1ccc2oc(C(=O)NC3CCN(Cc4ccccc4)CC3)c(C)c2c1 | 0.9 | / | 6 | 20 | 83* | 0.0076
CN(C)CCC(=O)N1c2ccccc2Sc2ccc(Cl)cc21 | 1.1 | / | -6 | -11 | 5 | -0.24
Cc1cc(N2CCN(C)CC2)nc2ccc(NC(=S)NCCN3CCc4ccccc4C3)cc12 | 1.3 | -0.33 | -29 | 11 | 100* | -0.77
OC(COc1ccc(CNCc2cccnc2)cc1)CN1CCc2ccccc2C1 (configuration not stated) | 1.2 | / | -21 | -6 | 90* | -0.81
CO/N=C/C(=N\Nc1ccc(OC)cc1)C(=O)c1ccc(F)cc1 | 1 | -0.015 | 3 | 1 | 0 | 0.36
COc1ccc(N=c2cc(-c3ccc(OC)cc3)oc3ccccc23)cc1 | 0.9 | 0.11 | 13 | 76* | 42 | 0.62
O=[N+]([O-])c1nn(-c2ccc3c(c2)OCCO3)n(O)c1=NCc1ccc(F)cc1 | 0.8 | -1.4 | 15 | 7 | 97* | -0.17
